Assay results reported in paper PMC8828683 (Stem Cell Reports, 2022).

What was measured:
WA01/H1 ESC [1] = test: Cellular ATP level; format: cell-based, human; conditions: read-out: IC50 ATP
Method in brief: (§1)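 Cellular ATP was measured with a CellTiter-Glo luminescence viability assay after exposure to a concentration range of test compound. IC50 is the average of three independent assays. Mean IC50s across differentiated or human pluripotent lines, and their ratio, are derived from the per-line values.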

WA09/H9 ESC [2] = test: Cellular ATP level; format: cell-based, human; conditions: read-out: IC50 ATP
Method in brief: as §1

SCUi24 iPSC [3] = test: Cellular ATP level; format: cell-based, human; conditions: read-out: IC50 ATP
Method in brief: as §1

TERA-2 ECC [4] = test: Cellular ATP level; format: cell-based, human; conditions: read-out: IC50 ATP
Method in brief: as §1

NTERA-2 ECC [5] = test: Cellular ATP level; format: cell-based, human; conditions: read-out: IC50 ATP
Method in brief: as §1

[6] = tested on: HFF-1 normal skin fibroblast; test: Cellular ATP level; format: cell-based, human; conditions: read-out: IC50 ATP
Method in brief: as §1

[7] = tested on: H108 normal skin fibroblast; test: Cellular ATP level; format: cell-based, human; conditions: read-out: IC50 ATP
Method in brief: as §1

[8] = tested on: HBEC normal lung epithelial; test: Cellular ATP level; format: cell-based, human; conditions: read-out: IC50 ATP
Method in brief: as §1

[9] = tested on: VeroE6 normal kidney epithelial; test: Cellular ATP level; format: cell-based, monkey; conditions: read-out: IC50 ATP
Method in brief: as §1

WA01/H1 ESC [10] = test: Live cells / PCD by FACS of nonpermeabilized cells stained with annexin-V and PI; format: cell-based, human; conditions: read-out: IC50 Live Cells
Method in brief: (§2)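 Cells were seeded so that vehicle wells stayed subconfluent, then treated with a range of test compound concentrations for 4 days. Without permeabilization, they were stained with annexin-V-FITC and propidium iodide and analysed by flow cytometry. Double-negative cells (Q3) were scored as live and Q1+Q2 as programmed death. Vehicle was set to 100% viable and 0% dead. Results are the mean of three independent assays with SEM; group averages and ratios are derived from the IC50s.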

WA09/H9 ESC [11] = test: as above; format: cell-based, human; conditions: read-out: IC50 Live Cells
Method in brief: as §2

SCUi24 iPSC [12] = test: as above; format: cell-based, human; conditions: read-out: IC50 Live Cells
Method in brief: as §2

TERA-2 ECC [13] = test: as above; format: cell-based, human; conditions: read-out: IC50 Live Cells, 4 days
Method in brief: as §2

NTERA-2 ECC [14] = test: as above; format: cell-based, human; conditions: read-out: IC50 Live Cells; NTERA-2 ECC, 4 days
Method in brief: as §2

GCT27D.C1 ECC [15] = test: as above; format: cell-based, human; conditions: read-out: IC50 Live Cells, 4 days
Method in brief: as §2

[16] = tested on: HFF-1 normal skin fibroblast; test: as above; format: cell-based, human; conditions: read-out: IC50 Live Cells; HFF-1
Method in brief: as §2

[17] = tested on: H108 normal skin fibroblast; test: as above; format: cell-based, human; conditions: read-out: IC50 Live Cells; H108, 4 days
Method in brief: as §2

[18] = tested on: HBEC normal lung epithelial; test: as above; format: cell-based, human; conditions: read-out: IC50 Live Cells
Method in brief: as §2

[19] = tested on: VeroE6 normal kidney epithelial; test: as above; format: cell-based, monkey; conditions: read-out: IC50 Live Cells (PCD)
Method in brief: as §2

[20] = tested on: H1-diff (spontaneously differentiated H1 ESCs); test: as above; format: cell-based, human; conditions: read-out: IC50 Live Cells, 4 days
Method in brief: as §2

[21] = tested on: Mouse Gmnn(fl/fl);ER-Cre/+ ESCs; test: Cellular DNA content by FACS of permeabilized cells stained with PI; format: cell-based
Method in brief: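 Mouse Gmnn(fl/fl);ER-Cre/+ embryonic stem cells were grown with 3 μM test compound (from a 20 mM DMSO stock) or DMSO vehicle for the indicated times. Attached and unattached cells were pooled, permeabilized and stained with propidium iodide. DNA content was measured by flow cytometry, scoring the fraction of cells with <2N DNA.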

WA01/H1 ESC [22] = test: Cells with <2N DNA by FACS of permeabilized cells stained with PI; format: cell-based, human; conditions: read-out: IC50 DNA (50% of cells with <2N DNA)
Method in brief: (§3)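 Cells were exposed to a range of test compound concentrations alongside vehicle (DMSO) controls. They were then permeabilized, stained with propidium iodide, and DNA content was read by flow cytometry. IC50 is the concentration at which 50% of cells hold <2N DNA, from 3 independent repetitions with SEM. Line averages and differentiated/pluripotent ratios are derived from these IC50s. NTERA-2 was also run as a time course at 5 μM, normalized to vehicle at each time point.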

WA09/H9 ESC [23] = test: as above; format: cell-based, human
Method in brief: as §3

SCUi24 iPSC [24] = test: as above; format: cell-based, human; conditions: read-out: IC50 DNA (50% of cells with <2N DNA)
Method in brief: as §3

TERA-2 ECC [25] = test: as above; format: cell-based, human; conditions: read-out: IC50 DNA (50% of cells with <2N DNA)
Method in brief: as §3

NTERA-2 ECC [26] = test: as above; format: cell-based, human
Method in brief: as §3

GCT27D.C1 ECC [27] = test: as above; format: cell-based, human
Method in brief: as §3

[28] = tested on: HFF-1 normal skin fibroblast; test: as above; format: cell-based, human; conditions: read-out: IC50 DNA (50% of cells with <2N DNA); HFF-1
Method in brief: as §3

[29] = tested on: H108 normal skin fibroblast; test: as above; format: cell-based, human; conditions: read-out: IC50 DNA (50% of cells with <2N DNA)
Method in brief: as §3

[30] = tested on: HBEC normal lung epithelial; test: as above; format: cell-based, human; conditions: read-out: IC50 DNA (50% of cells with <2N DNA)
Method in brief: as §3

[31] = tested on: VeroE6 normal kidney epithelial; test: as above; format: cell-based, monkey; conditions: read-out: IC50 DNA (50% of cells with <2N DNA)
Method in brief: as §3

[32] = ratio differentiated/pluripotent

C(=N\Nc1nc(Nc2ccccc2)nc(N2CCOCC2)n1)/c1c[nH]c2ccccc12 [WX8]
IC50 (WA01/H1 ESC [1]): 1.6 µM
IC50 (WA09/H9 ESC [2]): 0.26 µM
IC50 (SCUi24 iPSC [3]): 0.4 µM
IC50 (TERA-2 ECC [4]): 3 µM
IC50 (NTERA-2 ECC [5]): 0.48 µM
IC50 [6]: 28 µM
IC50 [7]: 15 µM
IC50 [8]: 6 µM
IC50 [9]: 14 µM
IC50 (WA01/H1 ESC [10]): 1.9 µM
IC50 (WA09/H9 ESC [11]): 2.5 µM
IC50 (SCUi24 iPSC [12]): 2.5 µM
IC50 (TERA-2 ECC [13]): 5 µM
IC50 (NTERA-2 ECC [14]): 1.3 µM
IC50 (GCT27D.C1 ECC [15]): 0.28 µM
IC50 [16]: 75 µM
IC50 [17]: 50 µM
IC50 [18]: 140 µM
IC50 [19]: 60 µM
IC50 [20]: > 10 µM
Cells with <2N DNA ([21]; 3 μM WX8, 72 hr): > 90%
Cells with <2N DNA ([21]; 3 μM WX8, within 32 h): 50%
IC50 (WA01/H1 ESC [22]): 2 µM
Range of sensitivity to WX8-induced cell death (DNA loss), HBEC/H9 (WA09/H9 ESC [23]; [32]): 5 fold
IC50 (WA09/H9 ESC [23]; read-out: IC50 DNA (50% of cells with <2N DNA), WA09/H9 ESC): 5 µM
IC50 (SCUi24 iPSC [24]): 1 µM
IC50 (TERA-2 ECC [25]): 5 µM
Cells with <2N DNA (NTERA-2 ECC [26]; NTERA-2, 5 μM WX8, 96h (4 days)): > 80%
IC50 (NTERA-2 ECC [26]; read-out: IC50 DNA (50% of cells with <2N DNA), NTERA-2 ECC): 3.5 µM
Range of sensitivity to WX8-induced cell death (DNA loss), H108/GCT27DC1 (GCT27D.C1 ECC [27]; [32]): 700 fold
IC50 (GCT27D.C1 ECC [27]; read-out: IC50 DNA (50% of cells with <2N DNA), GCT27D.C1 ECC): 0.2 µM
IC50 [28]: 50 µM
IC50 [29]: 140 µM
IC50 [30]: 20 µM
IC50 [31]: 60 µM
